Data taken from article PMC12318077 (Scientific Reports, 2025).

Key:
L. tropica promastigotes = test: Promastigotes proliferation assessment by MTT assay; format: cell-based, Leishmania tropica; conditions: for IC50: 48 h
Cytotoxicity assay = format: cell-based; conditions: human, 5% suspension of human blood erythrocytes
Outline: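 Test compound (25–426 µM) incubated with a 5% suspension of human blood erythrocytes at 37 °C for 3 h. 0.1% DMSO served as the negative control and 0.5% Triton X-100 as the positive control. Samples were spun at 1000 × g for 10 min, and released hemoglobin was read at 576 nm. Percent hemolysis was calculated and CC50 derived by linear interpolation. Triplicates, mean ± SD.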

Compound	IC50 (L. tropica promastigotes; L. tropica promastigotes, MTT, dose range 25–426 µM)	IC50 (L. tropica promastigotes; Leishmania tropica)	SI index (IC50/CC50 µM) (L. tropica promastigotes; ratio of hemolysis CC50 and L. tropica IC50)	CC50 at 3 h (Cytotoxicity assay)
5,5′,5″-(nitrilotris(ethane-2,1-diyl))tris(3-(4-ethylphenyl)-1,3,5-thiadiazinane-2-thione) [Compound T24]	26.9 µM			
C[C@@H]1[C@H](O)[C@@H](C)/C=C/C=C/C=C/C=C/C=C/C=C/C=C/[C@H](O[C@@H]2O[C@H](C)[C@@H](O)[C@H](N)[C@@H]2O)C[C@@H]2O[C@](O)(C[C@@H](O)C[C@@H](O)[C@H](O)CC[C@@H](O)C[C@@H](O)CC(=O)O[C@H]1C)C[C@H](O)[C@H]2C(=O)O [Amp-B, Amphotericin B, reference compound]		15.7 µM	0.18	
CCCCN1CN(CC(=O)O)CSC1=S [BG, 2-(5-Butyl-6-thioxo-1,3,5-thiadiazinan-3-yl) acetic acid]				376 µM
Cc1cc(C)c(N2CSC(=S)N(CCN(CCN3CN(c4c(C)cc(C)cc4C)CSC3=S)CCN3CN(c4c(C)cc(C)cc4C)CSC3=S)C2)c(C)c1 [Compound T25, 3,3′,3″-(nitrilotris(ethane-2,1-diyl))tris(5-mesityl-1,3,5-thiadiazinane-2-thione)]		27.7 µM		89.7 µM
CCCN1CN(CC(=O)O)CSC1=S [PG, 2-(5-propyl-6-thioxo-1,3,5-thiadiazinan-3-yl)acetic acid]		82.8 µM		402 µM
